Source: PubChem BioAssay (several laboratories)
Compounds with a hit are over-represented: about 0.79% of the library has one in this group of screens.
G6PDH CS: counter-screen for G6PDH assay hits: L. mesenteroides G6PDH inhibition. inhibition, % at 5 µM. Purified L. mesenteroides G6PDH, diaphorase/resazurin coupled fluorescence, 45 min. 200,000 compounds, 0.12% hits. AID 1020; in the data active means inhibition above about 50%
TNAP inh no acc: inhibitors of human TNAP without phosphate acceptor; P05186; purified TNAP, CDP-star luminescence, 30 min; inhibition, % at 20 µM; 200,000 compounds, 0.26% hits; AID 1012;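 active means tissue-nonspecific alkaline phosphatase inhibition above about 50% at 20 µM in the single-dose screen, limit read from the data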
Target sequence (P05186 whole entry, looked up): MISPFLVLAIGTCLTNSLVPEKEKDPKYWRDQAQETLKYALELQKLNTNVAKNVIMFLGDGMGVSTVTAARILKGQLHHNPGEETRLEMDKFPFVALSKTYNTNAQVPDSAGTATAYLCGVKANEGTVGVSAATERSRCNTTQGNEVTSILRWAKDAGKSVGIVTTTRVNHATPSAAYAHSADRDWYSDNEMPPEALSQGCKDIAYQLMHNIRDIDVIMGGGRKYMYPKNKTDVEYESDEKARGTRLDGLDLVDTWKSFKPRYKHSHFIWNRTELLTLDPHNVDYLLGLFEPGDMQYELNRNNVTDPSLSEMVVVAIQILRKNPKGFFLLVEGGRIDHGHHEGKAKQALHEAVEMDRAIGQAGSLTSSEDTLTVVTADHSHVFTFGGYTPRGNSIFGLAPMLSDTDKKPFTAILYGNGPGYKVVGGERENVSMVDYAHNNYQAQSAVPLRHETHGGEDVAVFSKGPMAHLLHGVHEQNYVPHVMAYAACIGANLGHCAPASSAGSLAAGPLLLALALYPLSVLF
DTT redox prof: compounds producing H2O2 with reducing agent – biochemical, NIH compound library profiling, artefact control for MLSCN library redox annotation, primary screen; DTT-dependent redox cycling H2O2, phenol red/HRP absorbance; 100% = 100 µM peroxide control, 0% = buffer; activation, % at 10 µM; 200,000 compounds, 0.03% hits; AID 878;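 active means activation of at least 50% relative to the plate's high and low controls in the primary single-dose screen; inactive means activation below 50%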;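 further: compound incubated with DTT at 0.8 mM final as the reducing agent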
p97 ATPase inh: human p97 ATPase inhibition; recombinant p97 ATPase, Kinase-Glo ATP luminescence, 3 h; inhibition, % at 8 µM; 220,000 compounds, 0.42% hits; AID 1481; in the data active means inhibition above about 15%
TNAP inh hiacc: blocks human TNAP under high phosphate acceptor concentration. purified TNAP, CDP-star luminescence, 1 M DEA. inhibition, % at 20 µM. 200,000 compounds, 0.03% hits. AID 1135;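 active means over 50% inhibition of tissue-nonspecific alkaline phosphatase at 20 µM in the single-dose screen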
TNAP act hiacc: increases human TNAP activity under high phosphate acceptor concentration. 200,000 tested, under 10 active. activation factor at 20 µM. P05186. purified TNAP, CDP-star luminescence, 1 M DEA, 30 min; hits give high values; 0 = EDTA background, 1 = DMSO-only activity. AID 1136;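 active means activation factor at least 2 at 20 µM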
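Measured by: Luminescent substrate turnover signal | Test system: Human TNAP | Input: TNAP 1/800 final | Dosing: 20 µM single point | Schedule: 30 min, room temperature | Controls: EDTA wells as negative control, DMSO wells as positive control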
p97 confirm: confirmation of human p97 ATPase inhibitors. AID 1517. recombinant p97 ATPase, Kinase-Glo ATP luminescence. inhibition, % at 8 µM. 760 compounds, 44% hits. shares compounds with p97 ATPase inh;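 active means percent inhibition of p97 ATPase above a set limit, the primary screen's mean plus 3 SD, cut at about 15% in these data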
A number is an active result.

Screening Cc1nnc(SCC(=O)NNC(=O)c2ccc(Br)cc2)n1C returned G6PDH CS inactive, TNAP inh no acc inactive, DTT redox prof inactive, p97 ATPase inh inactive, TNAP inh hiacc inactive and TNAP act hiacc inactive.
`O=c1c(F)cn(C2CCCO2)c(=O)n1Cc1c(F)cccc1Cl` (stereo not drawn) gave G6PDH CS inactive, TNAP inh no acc inactive, DTT redox prof inactive, p97 ATPase inh inactive, TNAP inh hiacc inactive and TNAP act hiacc inactive.
Cc1ncc(N=Nc2ccc(F)cc2)c(-c2ccc(Cl)cc2)n1 was read as G6PDH CS inactive, TNAP inh no acc inactive, DTT redox prof inactive, p97 ATPase inh inactive, TNAP inh hiacc inactive and TNAP act hiacc inactive.
`Cc1ccc(NC(=S)N2CCCC(O)C2)cc1` (stereo not drawn) gave G6PDH CS inactive, TNAP inh no acc inactive, DTT redox prof inactive, p97 ATPase inh 59.7, TNAP inh hiacc inactive, TNAP act hiacc inactive and p97 confirm inactive.
COC(=O)C1C(c2ccc(Br)cc2)Nc2nnc(C(F)(F)F)n2C1(C)O (stereo not drawn) was read as G6PDH CS inactive, TNAP inh no acc inactive, DTT redox prof inactive, p97 ATPase inh inactive, TNAP inh hiacc inactive and TNAP act hiacc inactive.
`Cc1ccc(NC2=C(N3CCCCC3)C(=O)c3ccccc3C2=O)cc1` gave G6PDH CS 55.9, TNAP inh no acc inactive, DTT redox prof inactive, p97 ATPase inh inactive, TNAP inh hiacc inactive and TNAP act hiacc inactive.
O=[N+]([O-])c1ccc2c(c1)c(-c1ccccc1)nc1nncn12 was read as G6PDH CS inactive, TNAP inh no acc inactive, DTT redox prof inactive, p97 ATPase inh 34.2, TNAP inh hiacc inactive, TNAP act hiacc inactive and p97 confirm inactive.
Screening O=c1[nH]c(=O)n(C2CCCO2)cc1F (stereo not drawn) returned G6PDH CS inactive, TNAP inh no acc inactive, DTT redox prof inactive, p97 ATPase inh 20, TNAP inh hiacc inactive, TNAP act hiacc inactive and p97 confirm inactive.
CCCCn1[nH]c(-c2ccccc2)cc1=O was read as G6PDH CS inactive, TNAP inh no acc inactive, DTT redox prof inactive, p97 ATPase inh 21, TNAP inh hiacc inactive, TNAP act hiacc inactive and p97 confirm inactive.
`O=C(COC(=O)c1ccc2c(c1[N+](=O)[O-])C(=O)c1ccccc1C2=O)NC1CC1` gave G6PDH CS 55, TNAP inh no acc inactive, DTT redox prof inactive, p97 ATPase inh 23, TNAP inh hiacc inactive, TNAP act hiacc inactive and p97 confirm 29.
`CS(=O)(=O)c1sc(C#N)c2c1C(=O)CC(c1ccccc1)C2` (stereo not drawn) gave p97 ATPase inh 25 and p97 confirm 22.
O=c1nc(Nc2cccc(Cl)c2)oc2cc(Cl)oc(=O)c12 was read as p97 ATPase inh inactive.
For O=S(=O)(c1cccc(F)c1)N1CCCN(c2ccc(C(F)(F)F)cn2)CC1 the results were p97 ATPase inh inactive.
CCc1n[nH]c2c1/C(=N/O)CCC2 was read as G6PDH CS inactive, TNAP inh no acc inactive, DTT redox prof inactive, p97 ATPase inh inactive, TNAP inh hiacc inactive and TNAP act hiacc inactive.
COC(=O)c1c(NC(=O)/C=C/C(=O)O)sc(Cc2ccccc2)c1C was read as G6PDH CS inactive, TNAP inh no acc inactive, DTT redox prof inactive, p97 ATPase inh 15.3, TNAP inh hiacc inactive, TNAP act hiacc inactive and p97 confirm 23.4.
Cc1ccc(C)c(NC(=O)c2cnc3n(c2=O)CCS3)c1 was read as G6PDH CS inactive, TNAP inh no acc inactive, DTT redox prof inactive, p97 ATPase inh 29.2, TNAP inh hiacc inactive, TNAP act hiacc inactive and p97 confirm 19.8.
Screening O=C(Nc1ccc(F)cc1)C1C(c2ccccc2)C1(Cl)Cl (stereo not drawn) returned G6PDH CS inactive, TNAP inh no acc inactive, DTT redox prof inactive, p97 ATPase inh 40.9, TNAP inh hiacc inactive, TNAP act hiacc inactive and p97 confirm 46.9.
For CCN(c1ccccc1)S(=O)(=O)c1ccc(Cl)c(C(=O)NCC2CCCO2)c1 (stereo not drawn) the results were G6PDH CS inactive, TNAP inh no acc inactive, DTT redox prof inactive, p97 ATPase inh inactive, TNAP inh hiacc inactive and TNAP act hiacc inactive.
`CCOC(=O)CC1C(=O)NCCN1C(=O)c1cc2c(=O)n3cccc(C)c3nc2s1` (stereo not drawn) gave G6PDH CS inactive, TNAP inh no acc inactive, DTT redox prof inactive, p97 ATPase inh inactive, TNAP inh hiacc inactive and TNAP act hiacc inactive.
Screening C#CCOCCOCCOCCNc1nc(N2CCN(C(=O)C(Cc3cc4ccccc4[nH]3)n3cc(C(N)Cc4ccc(O)cc4)nn3)CC2)nc(N2CCN(C(=O)C(Cc3cc4ccccc4[nH]3)n3cc(C(N)Cc4ccc(O)cc4)nn3)CC2)n1 (stereo not drawn) returned G6PDH CS inactive, TNAP inh no acc inactive, DTT redox prof inactive, p97 ATPase inh 22, TNAP inh hiacc inactive, TNAP act hiacc inactive and p97 confirm 26.
C#CCOCCOCCOCCNc1nc(N2CCN(C(=O)[C@H](Cc3ccc(O)cc3)n3cc([C@@H](N)C(C)CC)nn3)CC2)nc(N2CCN(C(=O)[C@H](Cc3cc4ccccc4[nH]3)n3cc([C@@H](N)C(C)CC)nn3)CC2)n1 (stereo partly drawn) was read as G6PDH CS inactive, TNAP inh no acc inactive, DTT redox prof inactive, p97 ATPase inh 25, TNAP inh hiacc inactive, TNAP act hiacc inactive and p97 confirm inactive.
Screening O=C(N/N=C/c1ccncc1)c1cccc(N/N=C/c2ccncc2)c1 returned G6PDH CS inactive, TNAP inh no acc inactive, DTT redox prof inactive, p97 ATPase inh inactive, TNAP inh hiacc inactive and TNAP act hiacc inactive.
`CSc1n[nH]c(NC(C)=O)n1` gave G6PDH CS inactive, TNAP inh no acc 50, DTT redox prof inactive, p97 ATPase inh inactive, TNAP inh hiacc inactive and TNAP act hiacc inactive.
COc1ccc(S(=O)(=O)O/N=C2\CCCc3ccccc32)cc1 was read as G6PDH CS inactive, TNAP inh no acc inactive, DTT redox prof inactive, p97 ATPase inh 17.6, TNAP inh hiacc inactive, TNAP act hiacc inactive and p97 confirm inactive.
`COc1ccc(-n2nnnc2SCC(=O)c2ccc(O)c(O)c2)cc1` gave G6PDH CS inactive, TNAP inh no acc 76, DTT redox prof inactive, p97 ATPase inh inactive, TNAP inh hiacc inactive and TNAP act hiacc inactive.
For Cn1cccc1-c1cc(C(=O)N/N=C/C=C/c2ccccc2)[nH]n1 the results were G6PDH CS inactive, TNAP inh no acc inactive, DTT redox prof inactive, p97 ATPase inh inactive, TNAP inh hiacc inactive and TNAP act hiacc inactive.
Screening N#Cc1c(NC(=O)c2ccc(Br)o2)n(-c2ccccc2)c2nc3ccccc3nc12 returned p97 ATPase inh 47 and p97 confirm 41.
Screening O=C(CCc1nnc(CCc2ccccc2)o1)NC(c1cccnc1)C(F)(F)F (stereo not drawn) returned p97 ATPase inh inactive.
